Test results from ChEMBL document CHEMBL1148485, “Synthesis and biological evaluation of new selective cytotoxic cyclolignans derived from podophyllotoxin” (J Med Chem, 2004).

Legend:
[1] = system: A549; assay: In vitro cytotoxicity against A-549 (human lung carcinoma) cell line.; format: functional, cell-based; conditions: Homo sapiens, A549
[2] = system: SK-MEL-28; assay: Tested in vitro for antineoplastic activity against MEL-28 (human melanoma) tumor cell line; format: functional, cell-based
How it was run: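 MEL-28 cells seeded at 2 × 10^4 cells/well in MEM–10% FCS containing graded compound concentrations. Incubated 4 days at 37 °C, 10% CO2, 98% humidity. Stained with crystal violet and inhibition judged against untreated controls, which were kept in exponential growth. Mean of duplicate wells.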

[3] = system: HT-29; assay: In vitro cytotoxicity against HT-29 (human colon carcinoma) cell line.; format: functional, cell-based; conditions: Homo sapiens, HT-29
[4] = system: P388; assay: Tested in vitro for antineoplastic activity against P-388 (lymphoid neoplasm from DBA/2 mouse) tumor cell line; format: functional, cell-based
How it was run: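 P-388 cells seeded at 1 × 10^4 cells/well in MEM–10% FCS containing graded compound concentrations. Incubated 4 days at 37 °C, 10% CO2, 98% humidity. Inhibition scored by inverted microscopy against untreated controls, which were kept in exponential growth. Mean of duplicate wells.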

[5] = Selectivity index is the ratio of IC50 of P-388 cell line to that of HT-29; format: functional
[6] = system: HeLa; assay: Tested for effect of compound on G0/G1 cell cycle phase and apoptosis in HeLa cells at a dose of 10E-7 for 48 hr; format: functional, Homo sapiens
How it was run: (§1)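 HeLa cells were grown in DMEM with 10% heat-inactivated FCS and 2 mM L-glutamine at 37 °C in 5% CO2. They were exposed to 10^-6 to 10^-8 M for 24, 48 or 72 h. Then (3-5)×10^5 cells were fixed overnight in 70% ethanol at 4 °C, PBS-washed, and given 1 mg/mL RNase A plus 20 µg/mL propidium iodide for 1 h at room temperature. DNA content was read by flow cytometry. Sub-G1 (hypodiploid) % counted as apoptotic. Untreated controls were run in parallel. Representative of three independent experiments.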

[7] = system: HeLa; assay: Tested for effect of compound on S cell cycle phase and apoptosis in HeLa cells at a dose of 10E-8 for 72 hr; format: functional, Homo sapiens
How it was run: (§2)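 HeLa cells grown in DMEM with 10% heat-inactivated FCS, 2 mM L-glutamine, penicillin and gentamicin at 37 °C, 5% CO2. Exposed to compound at 10^-6 to 10^-8 M for 24, 48 or 72 h, untreated controls run in parallel. (3-5) × 10^5 cells fixed overnight in 70% ethanol at 4 °C, then RNase A plus propidium iodide. Phase fractions measured by flow cytometry, with sub-G1 (hypodiploid) cells counted as apoptotic. Three independent experiments.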

[8] = system: HeLa; assay: Tested for effect of compound on G2/M cell cycle phase and apoptosis in HeLa cells at a dose of 10E-8 for 48 hr; format: functional, Homo sapiens; how it was run: as §2
[9] = system: HeLa; assay: Tested for effect of compound on G0/G1 cell cycle phase and apoptosis in HeLa cells at a dose of 10E-7 for 72 hr; format: functional, Homo sapiens; how it was run: as §1
[10] = system: HeLa; assay: Tested for effect of compound on Sub-G1 cell cycle phase and apoptosis in HeLa cells at a dose of 10E-6 for 72 hr; format: functional, Homo sapiens; how it was run: as §2
[11] = system: HeLa; assay: Tested for effect of compound on S cell cycle phase and apoptosis in HeLa cells at a dose of 10E-6 for 72 hr; format: functional, Homo sapiens; how it was run: as §2
[12] = system: HeLa; assay: Tested for effect of compound on Sub-G1 cell cycle phase and apoptosis in HeLa cells at a dose of 10E-7 for 72 hr; format: functional, Homo sapiens; how it was run: as §2
[13] = system: HeLa; assay: Tested for effect of compound on G0/G1 cell cycle phase and apoptosis in HeLa cells at a dose of 10E-8 for 24 hr; format: functional, Homo sapiens; how it was run: as §1
[14] = system: HeLa; assay: Tested for effect of compound on G0/G1 cell cycle phase and apoptosis in HeLa cells at a dose of 10E-8 for 48 hr; format: functional, Homo sapiens; how it was run: as §1
[15] = system: HeLa; assay: Tested for effect of compound on Sub-G1 cell cycle phase and apoptosis in HeLa cells at a dose of 10E-6 for 24 hr; format: functional, Homo sapiens; how it was run: as §2
[16] = system: HeLa; assay: Tested for effect of compound on G2/M cell cycle phase and apoptosis in HeLa cells at a dose of 10E-6 for 48 hr; format: functional, Homo sapiens; how it was run: as §1
[17] = system: HeLa; assay: Tested for effect of compound on G0/G1 cell cycle phase and apoptosis in HeLa cells at a dose of 10E-6 for 24 hr; format: functional, Homo sapiens; how it was run: as §1
[18] = system: HeLa; assay: Tested for effect of compound on G2/M cell cycle phase and apoptosis in HeLa cells at a dose of 10E-8 for 24 hr; format: functional, Homo sapiens; how it was run: as §2
[19] = system: HeLa; assay: Tested for effect of compound on G2/M cell cycle phase and apoptosis in HeLa cells at a dose of 10E-6 for 24 hr; format: functional, Homo sapiens; how it was run: as §1
[20] = system: HeLa; assay: Tested for effect of compound on Sub-G1 cell cycle phase and apoptosis in HeLa cells at a dose of 10E-8 for 72 hr; format: functional, Homo sapiens; how it was run: as §2
[21] = system: HeLa; assay: Tested for effect of compound on S cell cycle phase and apoptosis in HeLa cells at a dose of 10E-7 for 48 hr; format: functional, Homo sapiens; how it was run: as §2
[22] = system: HeLa; assay: Tested for effect of compound on G0/G1 cell cycle phase and apoptosis in HeLa cells at a dose of 10E-7 for 24 hr; format: functional, Homo sapiens; how it was run: as §1
[23] = system: HeLa; assay: Tested for effect of compound on G2/M cell cycle phase and apoptosis in HeLa cells at a dose of 10E-7 for 72 hr; format: functional, Homo sapiens; how it was run: as §2
[24] = system: HeLa; assay: Tested for effect of compound on Sub-G1 cell cycle phase and apoptosis in HeLa cells at a dose of 10E-8 for 24 hr; format: functional, Homo sapiens; how it was run: as §2
[25] = system: HeLa; assay: Tested for effect of compound on G0/G1 cell cycle phase and apoptosis in HeLa cells at a dose of 10E-6 for 48 hr; format: functional, Homo sapiens; how it was run: as §1
[26] = system: HeLa; assay: Tested for effect of compound on G0/G1 cell cycle phase and apoptosis in HeLa cells at a dose of 10E-8 for 72 hr; format: functional, Homo sapiens; how it was run: as §1
[27] = system: HeLa; assay: Tested for effect of compound on S cell cycle phase and apoptosis in HeLa cells at a dose of 10E-6 for 24 hr; format: functional, Homo sapiens; how it was run: as §2
[28] = system: HeLa; assay: Tested for effect of compound on S cell cycle phase and apoptosis in HeLa cells at a dose of 10E-6 for 48 hr; format: functional, Homo sapiens; how it was run: as §2
[29] = system: HeLa; assay: Tested for effect of compound on S cell cycle phase and apoptosis in HeLa cells at a dose of 10E-8 for 24 hr; format: functional, Homo sapiens; how it was run: as §2
[30] = system: HeLa; assay: Tested for effect of compound on Sub-G1 cell cycle phase and apoptosis in HeLa cells at a dose of 10E-6 for 48 hr; format: functional, Homo sapiens; how it was run: as §2
[31] = system: HeLa; assay: Tested for effect of compound on G2/M cell cycle phase and apoptosis in HeLa cells at a dose of 10E-7 for 24 hr; format: functional, Homo sapiens; how it was run: as §2
[32] = system: HeLa; assay: Tested for effect of compound on G2/M cell cycle phase and apoptosis in HeLa cells at a dose of 10E-8 for 72 hr; format: functional, Homo sapiens; how it was run: as §2
[33] = system: HeLa; assay: Tested for effect of compound on S cell cycle phase and apoptosis in HeLa cells at a dose of 10E-7 for 72 hr; format: functional, Homo sapiens; how it was run: as §2
[34] = system: HeLa; assay: Tested for effect of compound on Sub-G1 cell cycle phase and apoptosis in HeLa cells at a dose of 10E-8 for 48 hr; format: functional, Homo sapiens; how it was run: as §2
[35] = system: HeLa; assay: Tested for effect of compound on S cell cycle phase and apoptosis in HeLa cells at a dose of 10E-8 for 48 hr; format: functional, Homo sapiens; how it was run: as §2
[36] = system: HeLa; assay: Tested for effect of compound on Sub-G1 cell cycle phase and apoptosis in HeLa cells at a dose of 10E-7 for 24 hr; format: functional, Homo sapiens; how it was run: as §2
[37] = system: HeLa; assay: Tested for effect of compound on G2/M cell cycle phase and apoptosis in HeLa cells at a dose of 10E-6 for 72 hr; format: functional, Homo sapiens; how it was run: as §2
[38] = system: HeLa; assay: Tested for effect of compound on G0/G1 cell cycle phase and apoptosis in HeLa cells at a dose of 10E-6 for 72 hr; format: functional, Homo sapiens; how it was run: as §1
[39] = system: HeLa; assay: Tested for effect of compound on Sub-G1 cell cycle phase and apoptosis in HeLa cells at a dose of 10E-7 for 48 hr; format: functional, Homo sapiens; how it was run: as §2
[40] = system: HeLa; assay: Tested for effect of compound on S cell cycle phase and apoptosis in HeLa cells at a dose of 10E-7 for 24 hr; format: functional, Homo sapiens; how it was run: as §2
[41] = system: HeLa; assay: Tested for effect of compound on G2/M cell cycle phase and apoptosis in HeLa cells at a dose of 10E-7 for 48 hr; format: functional, Homo sapiens; how it was run: as §2

COC(=O)[C@@H]1C(/C=N/c2cc(C)c(C)cc2N)=Cc2cc3c(cc2C1c1cc(OC)c(OC)c(OC)c1)OCO3 (some centres undefined)
IC50 [1]: 900 nM | IC50 [2]: 900 nM | IC50 [3]: 200 nM | IC50 [4]: 900 nM | Selectivity index [5]: 4.5

COC(=O)[C@@H]1C(/C=N/c2ccccc2)=Cc2cc3c(cc2C1c1cc(OC)c(OC)c(OC)c1)OCO3 (some centres undefined)
IC50 [1]: 20 nM | IC50 [2]: 1200 nM | IC50 [3]: 20 nM | IC50 [4]: 500 nM | Selectivity index [5]: 25

COC(=O)[C@@H]1C(/C=N/c2nccs2)=Cc2cc3c(cc2C1c1cc(OC)c(OC)c(OC)c1)OCO3 (some centres undefined)
IC50 [1]: 250 nM | IC50 [2]: 250 nM | IC50 [3]: 25 nM | IC50 [4]: 200 nM | Selectivity index [5]: 8

CCC/N=C/C1=Cc2cc3c(cc2C(c2cc(OC)c(OC)c(OC)c2)[C@@H]1C(=O)OC)OCO3 (some centres undefined)
IC50 [1]: 110 nM | IC50 [3]: 10 nM | IC50 [4]: 1100 nM | Selectivity index [5]: 110

CCCCCC/N=C/C1=Cc2cc3c(cc2C(c2cc(OC)c(OC)c(OC)c2)[C@@H]1C(=O)OC)OCO3 (some centres undefined)
IC50 [1]: 200 nM | IC50 [2]: 490 nM | IC50 [3]: 20 nM | IC50 [4]: 2000 nM | Selectivity index [5]: 100

COC(=O)[C@@H]1C(/C=N/c2cncnc2N)=Cc2cc3c(cc2C1c1cc(OC)c(OC)c(OC)c1)OCO3 (some centres undefined)
IC50 [1]: 23 nM | IC50 [2]: 1000 nM | IC50 [3]: 23 nM | IC50 [4]: 1900 nM | Selectivity index [5]: 83

COC(=O)[C@@H]1C(/C=N/c2cc(OC)c(OC)c(OC)c2)=Cc2cc3c(cc2C1c1cc(OC)c(OC)c(OC)c1)OCO3 (some centres undefined)
IC50 [1]: 210 nM | IC50 [2]: 420 nM | IC50 [3]: 21 nM | IC50 [4]: 850 nM | Selectivity index [5]: 40

COC(=O)[C@@H]1C(/C=N/c2ccc(OC)cc2)=Cc2cc3c(cc2C1c1cc(OC)c(OC)c(OC)c1)OCO3 (some centres undefined)
Activity [6]: 7.7% | Activity [7]: 11.4% | Activity [8]: 25.5% | Activity [9]: 35.1% | Activity [10]: 49.4% | IC50 [1]: 94 nM | Activity [11]: 20.8% | Activity [12]: 27.1% | Activity [13]: 55.1% | Activity [14]: 57.5% | Activity [15]: 1.9% | Activity [16]: 47.8% | IC50 [3]: 9.4 nM | Activity [17]: 2% | Activity [18]: 28.2% | Activity [19]: 90.8% | Activity [20]: 2.7% | Activity [21]: 6.2% | Activity [22]: 33.5% | Activity [23]: 24.2% | Activity [24]: 1.4% | Activity [25]: 20.9% | Activity [26]: 59.3% | Activity [27]: 5.3% | Activity [28]: 6% | Activity [29]: 15.3% | IC50 [4]: 940 nM | Activity [30]: 25.3% | Activity [31]: 46.1% | Activity [32]: 26.6% | Activity [33]: 13.6% | Activity [34]: 1.9% | Activity [35]: 15.1% | Activity [36]: 1.6% | Selectivity index [5]: 100 | Activity [37]: 10.4% | Activity [38]: 19.4% | Activity [39]: 5.2% | Activity [40]: 18.8% | Activity [41]: 80.9%
